UCH37 DUB inh = human UCH37 deubiquitinating enzyme inhibition; Q9Y5K5; purified proteasome/UCH37, Ub-AMC cleavage fluorescence; inhibition, % (no concentration beside the values); 330,000 tested, 0.33% active; AID 588478;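 active means mean inhibition over replicate wells above about 20%, limit read from the data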;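 further: 0% = compound-free wells with enzyme and 100% = wells lacking proteasome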
Target sequence (Q9Y5K5 whole entry, looked up): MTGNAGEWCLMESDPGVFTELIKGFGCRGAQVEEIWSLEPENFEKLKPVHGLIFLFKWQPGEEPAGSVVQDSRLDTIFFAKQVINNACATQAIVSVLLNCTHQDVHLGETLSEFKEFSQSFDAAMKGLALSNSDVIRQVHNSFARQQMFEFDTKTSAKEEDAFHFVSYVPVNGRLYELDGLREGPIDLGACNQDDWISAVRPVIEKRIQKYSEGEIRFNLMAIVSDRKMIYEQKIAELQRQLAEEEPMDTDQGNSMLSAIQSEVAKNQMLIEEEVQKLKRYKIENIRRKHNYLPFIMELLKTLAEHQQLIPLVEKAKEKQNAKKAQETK
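Reagent: Ub-AMC substrate; assay system: Proteasome-associated human UCH37 deubiquitinase; controls: no-proteasome and no-compound wells; read-out: % inhibition of Ub-AMC cleavage fluorescence; timing: 30 min preincubation with enzyme, 25 min cleavage at room temperature; signal: AMC fluorescence from Ub-AMC cleavage, excitation 355 nm, emission 460 nm; buffer or medium: Tris-HCl pH 7.4 plus ovalbumin, ATP-MgCl2, DTT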
A3G deaminase = APOBEC3G (human) deaminase inhibition. Q9HC16. recombinant A3G, ssDNA deamination FAM/TAMRA fluorescence. inhibition, % at 20 µM. 330,000 tested, 0.28% active;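 active means inhibition of at least 40% at 20 µM, with no more than 30% in the related APOBEC3A deaminase screen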;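 further: plate controls were DMSO wells with A3G for no effect and wells lacking A3G enzyme for full effect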
A3A deaminase = human APOBEC3A DNA deaminase inhibition. P31941. 330,000 tested, 0.41% active. inhibition, % at 20 µM. recombinant A3A, FAM/TAMRA ssDNA deamination fluorescence;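 active means at least 40% inhibition at 20 µM here, with at most 30% in a related deaminase screen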;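 further: plate controls were A3A with DMSO for no effect and wells lacking A3A enzyme for full effect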
Target sequence (P31941 whole entry, looked up): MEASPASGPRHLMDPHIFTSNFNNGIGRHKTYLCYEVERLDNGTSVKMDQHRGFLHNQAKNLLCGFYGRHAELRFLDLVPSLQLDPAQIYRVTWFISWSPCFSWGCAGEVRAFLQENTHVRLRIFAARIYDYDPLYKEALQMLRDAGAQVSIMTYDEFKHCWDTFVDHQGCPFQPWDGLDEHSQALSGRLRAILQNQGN
PolyA inhibitor = yeast polyadenylation inhibition; S. cerevisiae SKY197-pL101 polyadenylation reporter, beta-gal luminescence; efflux-impaired pdr1/pdr3 knockout yeast; score 100 = 6 SD above DMSO; activity score, % at 12 µM; 300,000 tested, 0.02% active; AID 1875;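 active means lowest replicate activity score at least 50, where 100 means six control SD above control mean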;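 further: yeast exposed to compound for 9 h at 30 °C; higher score means more reporter readthrough which indicates perturbed polyadenylation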
AHR activator = activates the human aryl hydrocarbon receptor; 320,000 tested, 2.5% active; AHR-responsive luciferase reporter cells, luminescence; P35869; activation, % at 5 µM; in the data active means activation above about 47%;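 further: 0% = vehicle wells and 100% = reference agonist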
Arrestin-AP2 inh = inhibitors of human beta-arrestin and AP2 interaction | FITC-arrestin peptide / GST-AP2 beads, flow cytometry; AP2 beta2 appendage carries R879A mutation | inhibition, % at 10 µM | AID 504490 | 340,000 tested, 0.31% active;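 active means inhibition above a set limit, near 3 SD of compounds lacking own fluorescence, cut at about 54% in these data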;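 further: plate controls were DMSO wells for no effect and 5 µM unlabelled arrestin peptide for full effect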
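test system = AP2 appendage R879A on GSH beads | buffer or medium = PBS plus Tween 20 (0.05%) and BSA (0.1%) | incubation = 12 min plus 1 h, RT | detection = bead flow cytometry, FITC channel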
AHR act confirm = human AHR activation, confirmation | shares compounds with AHR activator | human cells, AHR-responsive luciferase reporter, luminescence | activation, % at 9 µM | 2,300 tested, 87% active | AID 2845; in the data active means activation above about 49%;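 further: HepG2 hepatoma cells carrying a DRE-driven firefly luciferase reporter; 0% = vehicle wells and 100% = reference agonist wells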
PXR act counter = counter-screen for AHR activators: human PXR activators; shares compounds with AHR activator; cell-based PXR reporter, luciferase luminescence; activation, % at 11.6 µM; 2,300 tested, 88% active; in the data active means activation above about 11%;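 further: human hepatoma DPX-2 cells expressing full-length human PXR; 0% = DMSO and 100% = reference agonist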
* marks the source's active call; other numbers are inactive results; · = no result given. This is a sample that favours compounds with a hit; in the whole collection about 3.4% have one here.

SMILES	UCH37 DUB inh	A3G deaminase	A3A deaminase	PolyA inhibitor	AHR activator	Arrestin-AP2 inh	AHR act confirm	PXR act counter
Cc1cccc(NN=C2c3ccccc3-c3ccccc32)c1	-3.2	-6.3	2.0	-11.1	87.7*	7.0	115.4*	21.6*
CCCOc1ccc(CCc2n[nH]c(=S)n2-c2ccccc2)cc1	4.5	-3.7	-2.4	-14.3	3.0	-7.0	·	·
Cc1ccc(C(=O)NCCNc2nc3cc(C)c(C)cc3cc2C)cc1	-3.9	-7.7	2.0	7.8	81.8*	15.3	76.8*	28.1*
COc1ccc(C(=O)NC2CCN(CC(=O)NC3CCCCC3)CC2)cc1	7.1	-7.2	-3.1	-7.4	-1.4	1.9	·	·
Cn1ncc([N+](=O)[O-])c1C(=O)Nc1cccc(Cl)c1	4.3	·	·	-3.0	99.2*	-14.0	107.3*	20.6*
CC(=NNC(=S)NCCc1ccccc1)c1ccc(Cl)cc1	4.2	·	·	·	·	·	·	·
Cn1c2ccccc2c2nnc(SCC(N)=O)nc21	7.1	-6.6	-2.9	2.9	14.3	9.1	·	·
N#CC1=C(N)Nc2nc3ccccc3n2C1c1ccc(F)cc1 (stereo not drawn)	-10.1	-1.1	-0.9	2.6	94.0*	8.1	80.0*	61.9*
CON/C=C(\C=Nc1ccc(Cl)cc1)c1ncc(C(F)(F)F)cc1Cl	7.4	-0.4	2.8	6.7	112.2*	-3.9	93.1*	13.8*
Cc1ccc2c(c1)c1nc3ccccc3nc1n2C	-15.4	-8.1	-6.7	-44.2	88.3*	2.3	117.0*	·
Cc1c(C)n(C(=O)CN2CCC(C)CC2)c2ccccc12	3.4	9.6	0.1	2.3	83.1*	22.1	52.6*	15.0*
Cc1noc(C)c1S(=O)(=O)N(CC(=O)Nc1ccc2c(c1)OCO2)c1ccc(C(C)C)cc1	5.2	-7.5	-3.2	·	79.7*	3.1	83.6*	159.0*
N#C/C(=C\c1c[nH]c2ccccc12)c1nnc2n1CCCCC2	9.0	-9.2	-3.0	-2.8	-11.7	-1.7	·	·
S=C(Nc1ccccc1)c1nc2ccccc2s1	1.4	0.8	4.4	-22.6	123.7*	20.8	142.3*	9.9
COc1ccc(C)cc1NC(=O)C(OC(=O)C1=NNC(=O)CC1)c1ccccc1 (stereo not drawn)	-0.1	-5.0	-3.5	·	82.5*	-7.5	99.2*	35.6*
COc1cccc2sc(NNC(=O)C3=COCCO3)nc12	0.0	-9.6	-3.7	7.0	13.1	-3.6	·	·
CC(=NNC(=O)c1ccc(Cl)cc1)c1ccc(Br)s1	2.6	·	·	·	·	·	·	·
CN(C)c1cccc(C(=O)n2cc(C(=O)c3cc(F)ccc3O)cn2)c1	-31.3	1.0	-0.2	15.5	86.1*	2.4	30.4	20.0*
Cc1cc(C)n2nc(-c3cccc(Br)c3)cc2n1	-11.8	-13.4	-6.9	-7.1	106.9*	14.3	129.1*	17.6*
CCCOc1cccc(C(=O)Nc2cccc(NC(=O)c3ccco3)c2)c1	2.1	0.2	0.5	-3.9	47.7*	-6.7	·	·
CCOC(=O)C1=C(C)n2c(sc(=Cc3cccc([N+](=O)[O-])c3)c2=O)=NC1c1ccc(O)c(OC)c1 (stereo not drawn)	2.2	·	·	·	·	·	·	·
Cc1occc1C(=O)Nc1sc2c(c1C(N)=O)CCCCC2	-7.4	-3.0	-4.7	-25.6	83.0*	1.9	78.6*	48.9*
NC(=S)NN=Cc1coc2ccc(O)cc2c1=O	5.0	·	·	·	·	·	·	·
CN(C)c1ccncc1C(=O)Nc1ccc(F)cc1F	3.2	-11.6	-2.2	-8.0	3.1	13.0	·	·
N#C/C(=C\c1ccc[nH]1)C(=O)Nc1ccccc1Cl	2.8	-1.2	0.9	0.8	96.0*	-13.2	99.5*	28.7*
COc1ccc2nc(NC(=O)CSCc3c(C)noc3C)sc2c1	5.2	-10.3	1.7	23.5	3.7	-7.6	·	·
Cc1ccc(C=NNC(=O)c2ccc(NC(=O)c3ccc(Cl)cc3)cc2)o1	-10.6	·	·	·	·	·	·	·
CCC(=O)Nc1nc2c(OC)ccc(C)c2s1	0.4	-6.2	-2.8	0.5	33.8	-3.5	·	·
Cn1c(=O)cc(C(=O)NN=Cc2ccc(F)cc2)[nH]c1=O	8.8	·	·	·	·	·	·	·

Bioassay records from PubChem BioAssay.
